Published values pooled from the literature.
Protocols differ between the studies behind these lines.
Target: Dual specificity mitogen-activated protein kinase kinase 1 (MAP2K1, Homo sapiens, UniProt Q02750)

`Cn1c(=O)n(-c2ccc(C(C)(C)C#N)cc2)c2c3cc(-c4cnc5ccccc5c4)ccc3ncc21` gave a remaining activity of 116% (enzyme activity; inhibitor; 10 µM).
With `CCN(CC)CCNC(=O)c1c(C)[nH]c(/C=C2\C(=O)Nc3ccc(F)cc32)c1C` the remaining activity was 79% (enzyme activity; inhibitor; 0.1 µM).
With `CC(C)(O)c1cncc(-c2nc3ccc(F)cc3n2C2CC2)c1` the remaining binding was 100% (cell-free assay; competition with immobilised ligand; 1 µM).
`COc1cc(Cl)c(C(=O)N[C@@H](CN[C@H]2CC[C@@H](N)CC2)Cc2ccc(C#N)cc2)cc1-c1ccc(CN[C@H](C)c2ccc(C)cc2)o1` gave a remaining activity of 98% (enzyme activity; inhibitor; 1 µM).
For `Cc1cc(C)c(-n2ccn3nc(-c4cccnc4)cc23)cc1NC(=O)c1cc(C#N)cc(S(F)(F)(F)(F)F)c1`, the remaining binding was 76.2% (cell-free assay; competition with immobilised ligand; 0.1 µM).
With `O=C1Nc2ccc(Cl)cc2C1=Cc1cc(Cl)c(O)c(Cl)c1` the remaining signal was 96.8% (cell-free assay; 0.5 µM).
With `FC(F)(F)Oc1cccc(-c2cnc3ccc(-c4ccncc4)nn23)c1` the activity vs control was 79% (enzyme activity; inhibitor; radiometric; 1 µM).
The remaining binding of `CNC(=O)Nc1ccc2c(c1)CC[C@@]21OC(=O)N(CC(=O)N(Cc2ccc(F)cc2)[C@@H](C)C(F)(F)F)C1=O` is reported as 85% (cell-free assay; competition with immobilised ligand; 1 µM).
For `Nc1nc(Nc2ccccc2)sc1C(=O)c1c(F)cccc1F`, the remaining activity was 96% (enzyme activity; inhibitor; 10 µM).
For `CN1CC(Oc2cnc(C#N)cc2-c2ccn3nc(NC(=O)C4CC4)cc3c2)C1`, the inhibition was 13% (enzyme activity; inhibitor; 1 µM).
With `CC(C)(C)c1nc2c(s1)c1nc(N)ncc1c1ccc(NS(=O)(=O)c3c(F)cccc3F)c(F)c12` the remaining activity was 79% (enzyme activity; inhibitor; radiometric; 1 µM).
The inhibition of `CCN(CC)CCNC(=O)c1c(C)[nH]c(/C=C2\C(=O)Nc3ccc(F)cc32)c1C` is reported as 76% (enzyme activity; inhibitor; 10 µM).
For `COc1ccc2c(O[C@@H]3C[C@H]4C(=O)N[C@]5(C(=O)O)CC5/C=C\CCCCC[C@H](NC(=O)OC5CCCC5)C(=O)N4C3)cc(-c3csc(NC(=O)C(C)C)n3)nc2c1C` (stereo partly shown), the remaining binding was 85% (cell-free assay; competition with immobilised ligand; 1 µM).
`Cc1cc(NC(=O)c2cccc3cc(-c4cccc5[nH]nc(N)c45)ccc23)ccc1F` gave an activity vs control of 102% (enzyme activity; inhibitor; 0.1 µM).
`CN(C)C1CCN(CC#Cc2nn(C3CCCC3)c3nc(NCc4ccccc4)ncc23)C1` (stereo not shown) has an inhibition of 9% (enzyme activity; inhibitor; FRET; 0.1 µM).
The remaining binding of `CC(C)CC(=O)N1CCc2nc(-c3ccc(Br)cc3)nc(N(C)Cc3ccccc3)c2C1` is reported as 100% (cell-free assay; competition with immobilised ligand; 0.1 µM).
The remaining signal of `Cc1ccc(NC(=O)c2ccc(C)c(C(F)(F)F)c2)cc1C#Cc1nn(C2CCC(O)CC2)c2ncnc(N)c12` (stereo not shown) is reported as 34% (cell-free assay; 10 µM).
The remaining binding of `COCCOc1nc(-c2ccc(Cl)nc2)nc2c1CN(C(=O)c1ncn3ccccc13)CC2` is reported as 100% (cell-free assay; competition with immobilised ligand; 0.1 µM).
With `COc1cc2ncnc(Nc3ccc(Oc4ccccc4)c(C)c3C)c2cc1OC` the inhibition was 1% (enzyme activity; inhibitor; 1 µM).
